Test results from PubChem BioAssay AID624290 (Broad Institute, 2012).
Several values for one entry are separate records, joined by “and”; a condition that tells them apart may be missing. Equal values may be shown once. Activity calls are given as the source filed them.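 The calls were made as follows: active = compounds dimming the MITF-driven luciferase signal, with fitted AC50 at most twice the top tested dose; inconclusive = flat curves with moderate signal drop, or poor-quality fits; inactive = the rest.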

What was measured:
[1] = tested on: SK-MEL-5 TRPM1-promoter luciferase reporter, 24 h; assay: TRPM1 promoter luciferase signal reduction, dose response, MITF inhibitor project, cell-based, SK-MEL-5, dry powder samples, set 2 (AID 624290)
Summary of the method: (§1)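 material = SK-MEL-5 TRPM1-promoter luciferase reporter cells | timing = compound pinned one day after plating, 24 h exposure at 37 °C | signal = luciferase luminescence with SteadyGlo reagent, 5 min room-temperature incubation | evaluation = luminescence change reflecting TRPM1 promoter activity, decrease as inhibition | benchmarks = parthenolide as positive control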

[2] = as above; conditions: SK-MEL-5 TRPM1-promoter luciferase reporter, 24 h; at 35 µM (top of the series)
Summary of the method: as §1

Row | SMILES | AC50 [1] | activity change, negative = inhibition [2]
1 | O=C1C(NCCCN2CCOCC2)=C(Nc2ccccc2)C(=O)c2ccccc21 | 7.78 µM | 
2 | Cc1nc2ccccc2n1/N=C/c1ccc([N+](=O)[O-])s1 | 1.98 µM | 
3 | O=C1C(Nc2ccccc2)=C(N2CCOCC2)C(=O)c2ccccc21 | 7.25 µM and 6.91 µM | 
4 | COc1cccc(C2=C(NC(=O)c3ccccc3)C(=O)c3ccccc3C2=O)c1 | 13.4 µM | 
5 | C=CCNC1=C(Nc2ccccc2)C(=O)c2ccccc2C1=O | 8.22 µM | 
6 | CCN1CCN(C2=C(NS(=O)(=O)c3ccc(Br)cc3)C(=O)c3ccccc3C2=O)CC1 | 4.27 µM | 
7 | CC(=O)NC1=C(c2cccc(Cl)c2)C(=O)c2ccccc2C1=O | 2.31 µM | 
8 | O=C(NC1=C(c2ccc(OC(F)(F)F)cc2)C(=O)c2ccccc2C1=O)c1ccccc1 | 16.6 µM | 
9 | C=CCNC1=C(N2CCN(C)CC2)C(=O)c2ccccc2C1=O | 4.58 µM | 
10 | O=C(NC1=C(N2CCCCC2)C(=O)c2ccccc2C1=O)c1ccc(Br)cc1 |  | -0.221% (inactive)
11 | COc1ccc(C2=C(NC(=O)c3ccc(Cl)cc3)C(=O)c3ccccc3C2=O)cc1 | 12.2 µM | 
12 | CCN1CCN(C2=C(Nc3ccccc3)C(=O)c3ccccc3C2=O)CC1 | 2.34 µM | 
13 | O=C(NC1=C(c2ccc(Oc3ccccc3)cc2)C(=O)c2ccccc2C1=O)c1ccccc1 | > 70 µM (inactive) | 
14 | O=C(CNc1cccc2ccccc12)N/N=C/c1ccc([N+](=O)[O-])o1 | 1.52 µM | 
15 | C=CCNC1=C(N2CCSCC2)C(=O)c2ccccc2C1=O | 5.12 µM | 
16 | C=CCNC1=C(N2CCCCC2)C(=O)c2ccccc2C1=O | 0.614 µM | 
17 | COc1ccc(S(=O)(=O)N(C(C)=O)c2ccc(OC(C)=O)c3ccccc23)cc1[N+](=O)[O-] | 6.36 µM | 
18 | CCN1CCN(C2=C(NC(=O)c3ccc(Br)cc3)C(=O)c3ccccc3C2=O)CC1 | 0.433 µM | 
19 | NC1=CC(=O)c2ccccc2C1=O | 1.1 µM | 
20 | O=C1C(NS(=O)(=O)c2cccs2)=C(N2CCCCC2)C(=O)c2ccccc21 | 21.3 µM | 
21 | O=C1C(NS(=O)(=O)c2ccc(Br)s2)=C(N2CCCCC2)C(=O)c2ccccc21 | 16.6 µM | 

Row | SMILES | AC50 [1] | activity change, negative = inhibition [2]
22 | NC1=C(c2ccccc2)C(=O)c2ccccc2C1=O | 5.86 µM | 
23 | COc1ccc(C2=C(NC(=O)c3ccc(OC)cc3-c3cccc(OC)c3)C(=O)c3ccccc3C2=O)cc1 | > 70 µM (inactive) | 
24 | COc1ccc(C2=C(NC(=O)c3ccc4ccccc4c3)C(=O)c3ccccc3C2=O)cc1 | > 70 µM (inactive) | 
25 | CN1CCN(C2=C(NC(=O)c3ccc(Br)cc3)C(=O)c3ccccc3C2=O)CC1 | 0.685 µM | 
26 | O=C(NC1=C(c2ccccc2)C(=O)c2ccccc2C1=O)c1ccc(Br)cc1 | 9.43 µM | 
27 | NC1=C(NC(=O)c2ccccc2)C(=O)c2ccccc2C1=O | 3.65 µM | 
28 | C=CCNC1=C(NCCN(CC)CC)C(=O)c2ccccc2C1=O | 1.88 µM | 
29 | CCN1CCN(C2=C(NC(=O)c3ccccc3)C(=O)c3ccccc3C2=O)CC1 | 0.714 µM | 
30 | CCN(CC)CCNC1=C(Nc2ccccc2)C(=O)c2ccccc2C1=O | 1.66 µM | 
31 | COc1ccc(C(=O)NC2=C(c3ccc(OC)cc3)C(=O)c3ccccc3C2=O)cc1 | 5.86 µM | 
32 | CN1CCN(C2=C(NC(=O)c3ccccc3)C(=O)c3ccccc3C2=O)CC1 | 0.524 µM | 
33 | O=C(NC1=C(Cl)C(=O)c2ccccc2C1=O)c1ccccc1 | 0.806 µM | 
34 | O=C1C(Nc2ccccc2)=C(NS(=O)(=O)c2ccccc2[N+](=O)[O-])C(=O)c2ccccc21 | 17.9 µM | 
35 | CN1CCN(C2=C(NS(=O)(=O)c3ccc(Br)s3)C(=O)c3ccccc3C2=O)CC1 | 2.53 µM | 
36 | O=C1C(NS(=O)(=O)c2ccccc2)=C(N2CCCCC2)C(=O)c2ccccc21 | 21.5 µM | 
37 | COc1ccc(C(=O)NC2=C(c3ccccc3)C(=O)c3ccccc3C2=O)cc1 | 4.99 µM | 
38 | CC(=O)NC1=C(c2ccc3c(c2)oc2ccccc23)C(=O)c2ccccc2C1=O | 1.04 µM | 
39 | COc1ccc(C2=C(NC(=O)c3ccccc3OC)C(=O)c3ccccc3C2=O)cc1 | 25.4 µM | 
40 | C=CCNC1=C(NCCCN(CC)CC)C(=O)c2ccccc2C1=O | 2.17 µM | 
41 | COc1ccc(C2=C(N)C(=O)c3ccccc3C2=O)cc1 | 35.1 µM | 
42 | O=C(NC1=C(N2CCCCC2)C(=O)c2ccccc2C1=O)c1ccccc1 | > 32 µM (inactive) | 

Row | SMILES | AC50 [1] | activity change, negative = inhibition [2]
43 | CC(=O)N(C)C1=C(N2CCCCC2)C(=O)c2ccccc2C1=O | 0.576 µM | 
44 | O=C(NC1=C(N2CCOCC2)C(=O)c2ccccc2C1=O)c1ccccc1 | 5.21 µM | 
45 | O=C1C(NS(=O)(=O)c2ccc(Br)cc2)=C(c2ccc(OC(F)(F)F)cc2)C(=O)c2ccccc21 | 10.4 µM | 
46 | O=C1C=C(Nc2ccccc2)C(=O)c2ccccc21 | 4.03 µM | 
47 | O=C1C(NS(=O)(=O)c2ccc(Br)cc2)=C(c2ccccc2)C(=O)c2ccccc21 | 18.5 µM | 
48 | O=C(NC1=C(N2CCN(c3ccccc3)CC2)C(=O)c2ccccc2C1=O)c1ccccc1 | 17.1 µM | 
49 | COc1ccc(C(=O)NC2=C(c3ccc(OC(F)(F)F)cc3)C(=O)c3ccccc3C2=O)cc1 | 34.1 µM | 
50 | O=C1C(NS(=O)(=O)c2ccc(Br)s2)=C(N2CCSCC2)C(=O)c2ccccc21 | 12.1 µM | 
51 | C[C@@H](NC1=C(Nc2ccccc2)C(=O)c2ccccc2C1=O)c1ccccc1 | 6.71 µM | 
52 | CCN1CCN(C2=C(NS(=O)(=O)c3ccc(Br)s3)C(=O)c3ccccc3C2=O)CC1 | 2.97 µM | 
53 | O=C(NC1=C(c2ccc(OC(F)(F)F)cc2)C(=O)c2ccccc2C1=O)c1ccccc1F | 12 µM | 
54 | O=C1C(NS(=O)(=O)c2ccccc2)=C(N2CCOCC2)C(=O)c2ccccc21 | 10.5 µM | 
55 | CC(=O)N(C)C1=C(N2CCOCC2)C(=O)c2ccccc2C1=O | 2.04 µM | 
56 | O=C(NC1=C(N2CCSCC2)C(=O)c2ccccc2C1=O)c1ccccc1 | 3.07 µM | 
57 | CCN1CCN(C2=C(NS(=O)(=O)c3cccs3)C(=O)c3ccccc3C2=O)CC1 | 2.8 µM | 
58 | Cc1ccc(C(=O)NC2=C(c3ccc(OC(F)(F)F)cc3)C(=O)c3ccccc3C2=O)o1 | 12.4 µM | 
59 | C=CCNC1=C(N2CCOCC2)C(=O)c2ccccc2C1=O | 2.17 µM | 
60 | CCN1CCN(C2=C(N(C)C(C)=O)C(=O)c3ccccc3C2=O)CC1 | 0.561 µM | 
61 | O=C1C(Nc2ccccc2)=C(N2CCCCC2)C(=O)c2ccccc21 | 9.81 µM | 
